Active and inactive are the calls of the source. The calls are words filed in the database; no cut-off is given here.
biological target: T1, Aurora kinase A (Homo sapiens) (UniProt O14965); experiment: Inhibition of aurora A at 0.1 uM
T1 sequence (whole entry): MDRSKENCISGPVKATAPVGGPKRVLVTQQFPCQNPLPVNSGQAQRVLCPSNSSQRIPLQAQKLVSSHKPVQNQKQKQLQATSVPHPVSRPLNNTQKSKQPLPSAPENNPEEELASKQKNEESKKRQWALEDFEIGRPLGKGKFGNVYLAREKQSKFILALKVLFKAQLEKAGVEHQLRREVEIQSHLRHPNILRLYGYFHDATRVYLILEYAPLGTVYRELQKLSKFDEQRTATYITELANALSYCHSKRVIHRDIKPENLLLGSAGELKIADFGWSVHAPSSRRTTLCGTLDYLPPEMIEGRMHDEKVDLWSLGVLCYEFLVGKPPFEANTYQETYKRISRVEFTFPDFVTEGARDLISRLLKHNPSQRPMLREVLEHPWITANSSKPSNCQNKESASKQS
Summary of the method: (§1)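 Kinase panel run per ProfilerPro kit protocol. Compounds preincubated with enzyme 15 min at room temperature. Reaction started with peptide substrate (fixed 1.5 µM) and ATP at apparent Km, run 90 min, then stopped with termination buffer. Tested in duplicate. Read by microfluidic mobility-shift (Caliper), with product/(product+substrate) ratio as signal.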

inhibition | SMILES
Active | NC(=O)c1cccc(CNC(=O)c2cc3c(c4c2[nH]c2ccccc24)C(=O)NC3=O)c1

biological target: Serine/threonine-protein kinase Chk2 (Homo sapiens) (UniProt O96017); experiment: Inhibition of Chk2 at 0.1 uM; summary of the method: as §1
Sequence (O96017 whole entry): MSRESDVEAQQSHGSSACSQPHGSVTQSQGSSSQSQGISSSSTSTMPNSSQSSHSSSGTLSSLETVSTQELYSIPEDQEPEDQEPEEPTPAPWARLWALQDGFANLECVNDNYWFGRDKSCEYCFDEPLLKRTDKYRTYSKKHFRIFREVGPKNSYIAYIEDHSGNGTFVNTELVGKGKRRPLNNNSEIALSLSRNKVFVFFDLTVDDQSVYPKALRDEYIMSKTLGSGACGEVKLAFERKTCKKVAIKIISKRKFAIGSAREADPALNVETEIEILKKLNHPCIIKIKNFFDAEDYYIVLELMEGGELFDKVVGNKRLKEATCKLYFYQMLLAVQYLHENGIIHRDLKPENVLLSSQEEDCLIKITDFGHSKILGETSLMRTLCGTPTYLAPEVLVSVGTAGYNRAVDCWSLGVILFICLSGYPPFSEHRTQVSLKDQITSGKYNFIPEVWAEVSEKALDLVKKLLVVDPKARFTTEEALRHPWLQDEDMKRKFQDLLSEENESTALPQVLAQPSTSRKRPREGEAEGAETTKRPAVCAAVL

inhibition | SMILES
Active | NC(=O)c1cccc(CNC(=O)c2cc3c(c4c2[nH]c2ccccc24)C(=O)NC3=O)c1

biological target: T2, Serine/threonine-protein kinase Chk1 (Homo sapiens) (UniProt O14757); experiment: Inhibition of human recombinant Chk1 at 10 uM
T2 sequence (whole entry): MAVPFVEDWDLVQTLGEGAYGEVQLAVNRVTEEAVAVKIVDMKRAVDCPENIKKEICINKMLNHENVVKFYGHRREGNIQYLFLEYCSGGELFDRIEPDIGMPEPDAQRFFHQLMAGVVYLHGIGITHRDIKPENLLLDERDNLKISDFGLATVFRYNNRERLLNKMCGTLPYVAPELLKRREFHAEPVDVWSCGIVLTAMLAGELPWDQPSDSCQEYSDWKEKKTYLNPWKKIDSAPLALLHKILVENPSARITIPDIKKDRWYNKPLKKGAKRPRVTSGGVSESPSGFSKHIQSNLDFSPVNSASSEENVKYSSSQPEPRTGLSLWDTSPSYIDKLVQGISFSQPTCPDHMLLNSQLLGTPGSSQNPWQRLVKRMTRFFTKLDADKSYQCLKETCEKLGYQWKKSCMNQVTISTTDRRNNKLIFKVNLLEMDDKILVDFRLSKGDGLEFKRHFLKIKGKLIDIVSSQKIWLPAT
Summary of the method: (§2)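 Chk1 activity measured by K-LISA checkpoint kit ELISA, following phosphorylation of a Cdc25 substrate peptide. Absorbance read at 450/540 nm. Inhibition calculated from activity with versus without compound. IC50 is the concentration inhibiting peptide phosphorylation. Values are the mean of three separate determinations.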

inhibition | SMILES
48% | N#Cc1cccc(CNC(=O)c2cc3c(c4c2[nH]c2ccccc24)C(=O)NC3=O)c1
27% | NC(=O)c1ccc(CNC(=O)c2cc3c(c4c2[nH]c2ccccc24)C(=O)NC3=O)cc1
46% | O=C1NC(=O)c2c1cc(C(=O)O)c1[nH]c3ccccc3c21
1% | CC(C)(C)OC(=O)c1cc2c(c3c1[nH]c1ccccc13)C(=O)NC2=O
46% | N#Cc1ccc(CNC(=O)c2cc3c(c4c2[nH]c2ccccc24)C(=O)NC3=O)cc1
71% | O=C1NC(=O)c2c1cc(C(=O)NCc1ccccc1)c1[nH]c3ccccc3c21
83% | NC(=O)c1cccc(CNC(=O)c2cc3c(c4c2[nH]c2ccccc24)C(=O)NC3=O)c1

test system: CCRF-CEM; experiment: Cytotoxicity against human CCRF-CEM cells up to 10 uM after 48 hrs; format: functional, cell-based
Summary of the method: (§3)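 Cells grown in RPMI 1640 with 10% FBS at 37 °C, 5% CO2. Exponentially growing cells seeded, treated after 24 h with compound for 48 h. Viability read by CCK-8 (2 h development, absorbance 450 nm), expressed as percent of untreated control. Three separate experiments, each in triplicate.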

SMILES | Activity
CN[C@@H]1C[C@H]2O[C@@](C)([C@@H]1OC)n1c3ccccc3c3c4c(c5c6ccccc6n2c5c31)C(=O)N[C@H]4O | inactive
NCCCNC(=O)c1cccc(CNC(=O)c2cc3c(c4c2[nH]c2ccc(O)cc24)C(=O)NC3=O)c1 | inactive
N=C(N)NCCCNC(=O)c1cccc(CNC(=O)c2cc3c(c4c2[nH]c2ccccc24)C(=O)NC3=O)c1 | inactive
Cl.NCCNC(=O)c1cccc(CNC(=O)c2cc3c(c4c2[nH]c2ccc(O)cc24)C(=O)NC3=O)c1 | inactive
N=C(N)NCCNC(=O)c1cccc(CNC(=O)c2cc3c(c4c2[nH]c2ccc(O)cc24)C(=O)NC3=O)c1 | inactive
NCCNC(=O)c1cccc(CNC(=O)c2cc3c(c4c2[nH]c2ccccc24)C(=O)NC3=O)c1 | inactive
N=C(N)NCCCNC(=O)c1cccc(CNC(=O)c2cc3c(c4c2[nH]c2ccc(O)cc24)C(=O)NC3=O)c1 | inactive
NC(=O)c1cccc(CNC(=O)c2cc3c(c4c2[nH]c2ccccc24)C(=O)NC3=O)c1 | inactive
NCCCNC(=O)c1cccc(CNC(=O)c2cc3c(c4c2[nH]c2ccccc24)C(=O)NC3=O)c1 | inactive
N=C(N)NCCNC(=O)c1cccc(CNC(=O)c2cc3c(c4c2[nH]c2ccccc24)C(=O)NC3=O)c1 | inactive

biological target: T3, Calcium/calmodulin-dependent protein kinase type IV (Homo sapiens) (UniProt Q16566); experiment: Inhibition of CAMK4 at 0.1 uM; summary of the method: as §1
T3 sequence (whole entry): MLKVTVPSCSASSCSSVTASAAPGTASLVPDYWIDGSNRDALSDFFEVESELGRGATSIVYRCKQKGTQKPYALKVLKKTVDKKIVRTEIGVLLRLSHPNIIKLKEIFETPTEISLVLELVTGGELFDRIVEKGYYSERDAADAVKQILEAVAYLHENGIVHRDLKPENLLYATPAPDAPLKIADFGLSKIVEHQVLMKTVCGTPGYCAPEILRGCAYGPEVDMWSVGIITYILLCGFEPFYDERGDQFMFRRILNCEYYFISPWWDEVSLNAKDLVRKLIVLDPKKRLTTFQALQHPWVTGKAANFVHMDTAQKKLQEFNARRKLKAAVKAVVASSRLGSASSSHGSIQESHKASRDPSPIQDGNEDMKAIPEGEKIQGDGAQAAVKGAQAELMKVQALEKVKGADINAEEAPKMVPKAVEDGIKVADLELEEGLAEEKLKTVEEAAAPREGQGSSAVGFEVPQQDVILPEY

inhibition | SMILES
Active | NC(=O)c1cccc(CNC(=O)c2cc3c(c4c2[nH]c2ccccc24)C(=O)NC3=O)c1

biological target: Serine/threonine-protein kinase MARK1 (Homo sapiens) (UniProt Q9P0L2); experiment: Inhibition of MARK1 at 0.1 uM; summary of the method: as §1
Sequence (Q9P0L2 whole entry, looked up): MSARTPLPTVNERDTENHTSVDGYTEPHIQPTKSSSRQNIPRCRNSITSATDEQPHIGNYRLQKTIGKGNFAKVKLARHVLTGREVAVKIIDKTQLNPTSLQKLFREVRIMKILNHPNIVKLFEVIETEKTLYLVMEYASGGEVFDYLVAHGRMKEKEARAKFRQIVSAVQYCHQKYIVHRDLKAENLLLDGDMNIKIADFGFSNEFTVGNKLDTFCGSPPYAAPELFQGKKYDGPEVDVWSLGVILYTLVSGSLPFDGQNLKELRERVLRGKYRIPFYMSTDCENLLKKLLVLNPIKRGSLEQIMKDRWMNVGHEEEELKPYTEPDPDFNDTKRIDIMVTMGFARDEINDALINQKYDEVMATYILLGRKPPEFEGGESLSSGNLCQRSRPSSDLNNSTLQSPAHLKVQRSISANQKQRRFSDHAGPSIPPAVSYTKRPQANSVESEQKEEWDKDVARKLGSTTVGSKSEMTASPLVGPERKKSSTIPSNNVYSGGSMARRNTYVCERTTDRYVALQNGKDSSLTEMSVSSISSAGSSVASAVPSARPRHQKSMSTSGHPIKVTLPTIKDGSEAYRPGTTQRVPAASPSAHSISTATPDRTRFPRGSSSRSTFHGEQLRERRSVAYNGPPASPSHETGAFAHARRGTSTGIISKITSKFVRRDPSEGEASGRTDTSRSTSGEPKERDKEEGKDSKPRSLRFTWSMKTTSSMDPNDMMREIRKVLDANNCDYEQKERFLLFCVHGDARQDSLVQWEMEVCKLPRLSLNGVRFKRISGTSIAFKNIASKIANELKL

inhibition | SMILES
Active | NC(=O)c1cccc(CNC(=O)c2cc3c(c4c2[nH]c2ccccc24)C(=O)NC3=O)c1

biological target: Serine/threonine-protein kinase pim-2 (Homo sapiens) (UniProt Q9P1W9); experiment: Inhibition of PIM2 at 0.1 uM; summary of the method: as §1
Sequence (Q9P1W9 whole entry, looked up): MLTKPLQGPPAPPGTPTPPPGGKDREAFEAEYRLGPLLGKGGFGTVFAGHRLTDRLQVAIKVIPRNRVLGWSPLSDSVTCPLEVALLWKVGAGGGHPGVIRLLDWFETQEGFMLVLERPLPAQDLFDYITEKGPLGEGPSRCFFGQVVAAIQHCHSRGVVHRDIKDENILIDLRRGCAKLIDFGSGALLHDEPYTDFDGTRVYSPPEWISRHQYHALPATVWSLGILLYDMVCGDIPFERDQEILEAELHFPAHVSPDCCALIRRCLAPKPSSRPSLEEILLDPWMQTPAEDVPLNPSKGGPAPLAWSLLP

inhibition | SMILES
Active | NC(=O)c1cccc(CNC(=O)c2cc3c(c4c2[nH]c2ccccc24)C(=O)NC3=O)c1

test system: ML-1a; experiment: Cytotoxicity against human ML-1a cells up to 10 uM after 48 hrs; format: functional, cell-based; summary of the method: as §3

SMILES | Activity
CN[C@@H]1C[C@H]2O[C@@](C)([C@@H]1OC)n1c3ccccc3c3c4c(c5c6ccccc6n2c5c31)C(=O)N[C@H]4O | inactive
NCCCNC(=O)c1cccc(CNC(=O)c2cc3c(c4c2[nH]c2ccc(O)cc24)C(=O)NC3=O)c1 | inactive
N=C(N)NCCCNC(=O)c1cccc(CNC(=O)c2cc3c(c4c2[nH]c2ccccc24)C(=O)NC3=O)c1 | inactive
Cl.NCCNC(=O)c1cccc(CNC(=O)c2cc3c(c4c2[nH]c2ccc(O)cc24)C(=O)NC3=O)c1 | inactive
N=C(N)NCCNC(=O)c1cccc(CNC(=O)c2cc3c(c4c2[nH]c2ccc(O)cc24)C(=O)NC3=O)c1 | inactive
NCCNC(=O)c1cccc(CNC(=O)c2cc3c(c4c2[nH]c2ccccc24)C(=O)NC3=O)c1 | inactive
N=C(N)NCCCNC(=O)c1cccc(CNC(=O)c2cc3c(c4c2[nH]c2ccc(O)cc24)C(=O)NC3=O)c1 | inactive
NC(=O)c1cccc(CNC(=O)c2cc3c(c4c2[nH]c2ccccc24)C(=O)NC3=O)c1 | inactive
NCCCNC(=O)c1cccc(CNC(=O)c2cc3c(c4c2[nH]c2ccccc24)C(=O)NC3=O)c1 | inactive
N=C(N)NCCNC(=O)c1cccc(CNC(=O)c2cc3c(c4c2[nH]c2ccccc24)C(=O)NC3=O)c1 | inactive

biological target: T4, Serine/threonine-protein kinase D2 (Homo sapiens) (UniProt Q9BZL6); experiment: Inhibition of PKD2 at 0.1 uM; summary of the method: as §1
T4 sequence (whole entry): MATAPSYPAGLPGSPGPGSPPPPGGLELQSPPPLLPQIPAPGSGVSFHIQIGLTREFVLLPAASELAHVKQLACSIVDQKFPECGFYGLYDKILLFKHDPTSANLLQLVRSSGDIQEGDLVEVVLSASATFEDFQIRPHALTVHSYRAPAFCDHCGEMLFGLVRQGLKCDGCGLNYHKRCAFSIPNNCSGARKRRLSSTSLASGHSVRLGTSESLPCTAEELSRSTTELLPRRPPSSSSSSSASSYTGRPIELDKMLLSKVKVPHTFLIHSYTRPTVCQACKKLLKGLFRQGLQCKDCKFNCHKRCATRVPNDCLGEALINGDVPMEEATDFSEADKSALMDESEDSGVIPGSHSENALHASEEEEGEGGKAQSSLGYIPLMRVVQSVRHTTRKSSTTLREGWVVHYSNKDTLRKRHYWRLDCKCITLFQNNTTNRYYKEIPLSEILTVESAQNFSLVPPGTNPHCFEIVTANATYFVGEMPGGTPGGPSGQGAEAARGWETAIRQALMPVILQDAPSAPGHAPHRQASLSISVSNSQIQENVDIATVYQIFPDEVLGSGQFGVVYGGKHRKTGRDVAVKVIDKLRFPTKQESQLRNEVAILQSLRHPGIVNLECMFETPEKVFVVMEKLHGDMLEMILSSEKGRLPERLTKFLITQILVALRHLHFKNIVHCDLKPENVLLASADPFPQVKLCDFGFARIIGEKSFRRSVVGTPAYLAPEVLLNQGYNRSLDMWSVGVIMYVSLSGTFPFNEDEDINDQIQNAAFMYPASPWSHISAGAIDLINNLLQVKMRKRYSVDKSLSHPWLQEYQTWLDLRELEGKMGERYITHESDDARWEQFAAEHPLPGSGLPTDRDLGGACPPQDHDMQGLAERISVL

inhibition | SMILES
Active | NC(=O)c1cccc(CNC(=O)c2cc3c(c4c2[nH]c2ccccc24)C(=O)NC3=O)c1

test system: HeLa; experiment: Cytotoxicity against human HeLa cells assessed as potentiation of SN-38-induced induction of DNA damaging activity at 5 uM after 48 hrs; format: functional
Summary of the method: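 HeLa cells kept in MEM with 10% FBS and 1% nonessential amino acids at 37 °C, 5% CO2. Seeded cells treated after 24 h with SN-38, with or without test compound, for 48 h. Live cells measured by CCK-8 (2 h, A450), viability as percent of untreated control. Three experiments in triplicate.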

SMILES | fold change (FC)
Cl.NCCNC(=O)c1cccc(CNC(=O)c2cc3c(c4c2[nH]c2ccc(O)cc24)C(=O)NC3=O)c1 | 4

test system: not listed separately; experiment: Inhibition of CAMK2 at 0.1 uM; summary of the method: as §1

inhibition | SMILES
Active | NC(=O)c1cccc(CNC(=O)c2cc3c(c4c2[nH]c2ccccc24)C(=O)NC3=O)c1

biological target: T5, 5'-AMP-activated protein kinase subunit beta-1 (Homo sapiens) (UniProt Q9Y478); experiment: Inhibition of AMPK at 0.1 uM; summary of the method: as §1
T5 sequence (whole entry): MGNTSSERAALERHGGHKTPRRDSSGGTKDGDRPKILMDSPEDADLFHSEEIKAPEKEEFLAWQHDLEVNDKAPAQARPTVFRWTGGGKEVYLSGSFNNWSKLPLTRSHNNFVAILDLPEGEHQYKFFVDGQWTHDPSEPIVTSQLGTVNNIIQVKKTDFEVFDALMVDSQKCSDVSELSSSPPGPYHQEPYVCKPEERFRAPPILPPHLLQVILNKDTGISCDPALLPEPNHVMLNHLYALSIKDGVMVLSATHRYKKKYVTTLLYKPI

inhibition | SMILES
Active | NC(=O)c1cccc(CNC(=O)c2cc3c(c4c2[nH]c2ccccc24)C(=O)NC3=O)c1

biological target: T6, Serine/threonine-protein kinase Chk1 (Homo sapiens, UniProt O14757); experiment: Inhibition of human recombinant Chk1; summary of the method: as §2
T6 sequence (O14757 whole entry): T2 sequence (whole entry)

SMILES | IC50
NCCCNC(=O)c1cccc(CNC(=O)c2cc3c(c4c2[nH]c2ccc(O)cc24)C(=O)NC3=O)c1 | 46 nM
N=C(N)NCCCNC(=O)c1cccc(CNC(=O)c2cc3c(c4c2[nH]c2ccccc24)C(=O)NC3=O)c1 | 235 nM
Cl.NCCNC(=O)c1cccc(CNC(=O)c2cc3c(c4c2[nH]c2ccc(O)cc24)C(=O)NC3=O)c1 | 31 nM
N=C(N)NCCNC(=O)c1cccc(CNC(=O)c2cc3c(c4c2[nH]c2ccc(O)cc24)C(=O)NC3=O)c1 | 2.8 nM
NCCNC(=O)c1cccc(CNC(=O)c2cc3c(c4c2[nH]c2ccccc24)C(=O)NC3=O)c1 | 336 nM
N=C(N)NCCCNC(=O)c1cccc(CNC(=O)c2cc3c(c4c2[nH]c2ccc(O)cc24)C(=O)NC3=O)c1 | 22 nM
NCCCNC(=O)c1cccc(CNC(=O)c2cc3c(c4c2[nH]c2ccccc24)C(=O)NC3=O)c1 | 251 nM
N=C(N)NCCNC(=O)c1cccc(CNC(=O)c2cc3c(c4c2[nH]c2ccccc24)C(=O)NC3=O)c1 | 123 nM

More lines, now with the values ahead:

IC50 | SMILES
9000 nM | O=C1NC(=O)c2c1cc(C(=O)NCc1ccccc1)c1[nH]c3ccccc3c21
448 nM | NC(=O)c1cccc(CNC(=O)c2cc3c(c4c2[nH]c2ccccc24)C(=O)NC3=O)c1

Source: ChEMBL document CHEMBL1275361, “Synthesis and evaluation of 5-substituted 9-hydroxypyrrolo[3,4-c]carbazole-1,3(2H,6H)-diones as check point 1 kinase inhibitors” (Bioorg Med Chem, 2010)
